Data as given in ChEMBL document CHEMBL1155477, “Benzothiophene containing Rho kinase inhibitors: Efficacy in an animal model of glaucoma” (Bioorg Med Chem Lett, 2010).
Values after ≈ are worked out from the molar mass of the structure shown. Values belong to the molecule of their own block, whether it stands above or below them. Active and inactive are the calls of the source. The calls are words filed in the database; no cut-off is given here.

What was measured:
[1] = Cytotoxicity against human GTM3 cells up to 30 uM after 24 hrs; type: cell-based; conditions: gtm3, 24 h
[2] = target: T1, Rho-associated protein kinase 1 (Homo sapiens, UniProt Q13464); test: Inhibition of ROCK1 assessed as ATP cunsumption
Target sequence in this assay (Q13464 whole entry): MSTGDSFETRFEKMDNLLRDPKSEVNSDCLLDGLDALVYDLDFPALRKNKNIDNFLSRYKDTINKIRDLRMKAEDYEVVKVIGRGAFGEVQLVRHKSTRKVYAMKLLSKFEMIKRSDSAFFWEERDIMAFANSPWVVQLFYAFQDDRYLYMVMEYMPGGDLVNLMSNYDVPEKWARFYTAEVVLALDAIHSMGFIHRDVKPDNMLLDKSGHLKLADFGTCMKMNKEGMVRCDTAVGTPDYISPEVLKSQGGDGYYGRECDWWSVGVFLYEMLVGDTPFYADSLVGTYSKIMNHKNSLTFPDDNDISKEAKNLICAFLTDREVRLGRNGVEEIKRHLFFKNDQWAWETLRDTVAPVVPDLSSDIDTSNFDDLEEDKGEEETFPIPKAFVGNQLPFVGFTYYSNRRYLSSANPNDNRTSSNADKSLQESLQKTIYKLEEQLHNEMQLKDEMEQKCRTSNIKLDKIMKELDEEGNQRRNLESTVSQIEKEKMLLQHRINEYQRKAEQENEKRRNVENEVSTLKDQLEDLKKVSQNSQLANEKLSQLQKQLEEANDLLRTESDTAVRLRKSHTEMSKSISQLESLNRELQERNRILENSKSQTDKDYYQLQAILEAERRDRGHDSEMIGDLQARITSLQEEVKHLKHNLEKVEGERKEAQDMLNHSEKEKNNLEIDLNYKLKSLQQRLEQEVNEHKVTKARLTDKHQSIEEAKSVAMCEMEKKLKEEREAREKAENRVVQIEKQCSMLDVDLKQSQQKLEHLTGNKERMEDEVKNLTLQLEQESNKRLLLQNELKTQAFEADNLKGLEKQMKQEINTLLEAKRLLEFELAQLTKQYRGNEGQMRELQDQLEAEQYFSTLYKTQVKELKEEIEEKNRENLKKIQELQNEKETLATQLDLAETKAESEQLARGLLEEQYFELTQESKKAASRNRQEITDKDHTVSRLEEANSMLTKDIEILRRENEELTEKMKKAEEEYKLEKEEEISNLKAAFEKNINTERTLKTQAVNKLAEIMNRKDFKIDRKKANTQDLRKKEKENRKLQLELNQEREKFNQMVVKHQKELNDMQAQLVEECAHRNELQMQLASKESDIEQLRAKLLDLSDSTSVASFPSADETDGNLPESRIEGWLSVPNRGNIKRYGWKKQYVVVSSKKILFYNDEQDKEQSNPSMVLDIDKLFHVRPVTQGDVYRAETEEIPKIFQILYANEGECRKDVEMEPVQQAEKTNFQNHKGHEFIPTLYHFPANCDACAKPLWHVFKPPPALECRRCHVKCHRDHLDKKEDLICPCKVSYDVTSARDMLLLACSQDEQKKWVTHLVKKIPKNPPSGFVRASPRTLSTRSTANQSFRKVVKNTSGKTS

[3] = target: T1, Rho-associated protein kinase 1; test: Inhibition of ROCK1 in human GTM3 cells up to 10 uM by impedance assay; type: cell-based
Target sequence in this assay (Q13464 2-1354 limits assumed): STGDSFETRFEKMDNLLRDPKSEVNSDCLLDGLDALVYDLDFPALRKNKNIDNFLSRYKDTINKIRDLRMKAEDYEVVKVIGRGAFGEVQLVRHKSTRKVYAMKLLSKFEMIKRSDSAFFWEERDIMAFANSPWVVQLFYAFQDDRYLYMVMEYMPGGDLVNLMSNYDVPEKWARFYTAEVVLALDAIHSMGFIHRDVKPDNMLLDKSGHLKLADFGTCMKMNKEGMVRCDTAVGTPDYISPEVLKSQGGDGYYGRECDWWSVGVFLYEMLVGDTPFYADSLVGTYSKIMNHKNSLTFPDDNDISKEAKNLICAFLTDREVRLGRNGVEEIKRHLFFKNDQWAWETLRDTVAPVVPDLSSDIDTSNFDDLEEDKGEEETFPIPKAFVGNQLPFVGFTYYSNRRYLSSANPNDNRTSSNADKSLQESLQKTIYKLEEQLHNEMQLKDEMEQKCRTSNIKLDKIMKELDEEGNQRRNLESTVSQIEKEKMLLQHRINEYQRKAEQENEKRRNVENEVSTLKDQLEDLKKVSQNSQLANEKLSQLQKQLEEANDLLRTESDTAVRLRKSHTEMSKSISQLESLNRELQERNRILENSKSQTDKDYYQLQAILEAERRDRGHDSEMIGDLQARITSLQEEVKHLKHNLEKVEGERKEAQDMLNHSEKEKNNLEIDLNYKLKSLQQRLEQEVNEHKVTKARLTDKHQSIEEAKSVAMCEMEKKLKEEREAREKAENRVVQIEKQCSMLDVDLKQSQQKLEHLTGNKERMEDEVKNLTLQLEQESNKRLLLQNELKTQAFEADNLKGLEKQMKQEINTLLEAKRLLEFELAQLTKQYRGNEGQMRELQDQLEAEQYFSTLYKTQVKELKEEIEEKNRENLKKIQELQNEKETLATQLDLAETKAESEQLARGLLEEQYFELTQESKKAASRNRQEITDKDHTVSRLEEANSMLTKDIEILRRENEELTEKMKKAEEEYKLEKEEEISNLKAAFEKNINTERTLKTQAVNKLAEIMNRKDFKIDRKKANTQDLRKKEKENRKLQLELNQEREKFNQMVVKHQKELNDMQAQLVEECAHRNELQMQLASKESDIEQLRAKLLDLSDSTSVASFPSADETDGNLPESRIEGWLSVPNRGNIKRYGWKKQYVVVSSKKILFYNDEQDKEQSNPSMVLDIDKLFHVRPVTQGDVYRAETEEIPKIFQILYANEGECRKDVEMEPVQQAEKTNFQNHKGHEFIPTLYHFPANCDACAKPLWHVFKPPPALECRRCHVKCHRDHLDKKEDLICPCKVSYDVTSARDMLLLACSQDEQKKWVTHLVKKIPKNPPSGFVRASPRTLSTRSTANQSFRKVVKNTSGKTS

[4] = target: Aurora kinase B (Homo sapiens) (UniProt Q96GD4); test: Inhibition of aurora B at 10 uM
Outline: (§1)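 Single-concentration screen at 10 µM in functional assays of a commercial kinase panel; percent inhibition reported when at least 50%.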

[5] = target: Ribosomal protein S6 kinase alpha-5 (Homo sapiens) (UniProt O75582); test: Inhibition of MSK1 at 10 uM; outline: as §1
[6] = target: Ribosomal protein S6 kinase beta-1 (Homo sapiens) (UniProt P23443); test: Inhibition of p70S6K at 10 uM; outline: as §1
[7] = Inhibition of PKA at 10 uM
[8] = target: Serine/threonine-protein kinase N1 (Homo sapiens) (UniProt Q16512); test: Inhibition of PKN1 at 10 uM; outline: as §1
[9] = target: T2, Serine/threonine-protein kinase Sgk1 (Homo sapiens) (UniProt O00141); test: Inhibition of SGk1 at 10 uM; outline: as §1
T2 sequence (whole entry): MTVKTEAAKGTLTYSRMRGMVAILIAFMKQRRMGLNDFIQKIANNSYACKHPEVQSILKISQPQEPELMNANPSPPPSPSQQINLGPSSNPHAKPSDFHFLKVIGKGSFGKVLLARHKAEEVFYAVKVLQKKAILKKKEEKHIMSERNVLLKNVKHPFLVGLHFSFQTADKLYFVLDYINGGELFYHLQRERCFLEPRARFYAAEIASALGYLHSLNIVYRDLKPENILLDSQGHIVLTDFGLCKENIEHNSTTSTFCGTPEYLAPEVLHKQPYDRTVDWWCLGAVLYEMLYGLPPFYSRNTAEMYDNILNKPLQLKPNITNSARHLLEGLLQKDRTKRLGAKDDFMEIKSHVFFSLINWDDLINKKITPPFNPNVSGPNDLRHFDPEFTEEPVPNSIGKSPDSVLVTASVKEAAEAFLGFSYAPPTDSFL

[10] = Aqueous solubility of the compound; type: physicochemical; conditions: water (aqueous)
[11] = target: T1, Rho-associated protein kinase 1; test: Inhibition of ROCK1 assessed as ATP cunsumption relative to control
Outline: (§2)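 ROCK1 enzyme reaction in 20 mM Tris-HCl pH 7.5, 10 mM MgCl2, 0.4 mM CaCl2, 0.15 mM EGTA, 0.1 mg/ml BSA. Compounds are run as an 11-point half-log series (final top 96 µM, 1% DMSO, 2–4 replicate wells) for 2 h at 30 °C. Readout is Easylite luminescence, normalized to DMSO and HMN-1152 controls. Values are means of ≥2 independent experiments.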
Target sequence in this assay (Q13464 2-1354 limits assumed): as the sequence (Q13464 2-1354 limits assumed) above

GTM3 [12] = test: Change in cellular morphology of human GTM3 cells assessed as decrease in vinculin staining density by immunofluorescence relative to control; type: functional, cell-based
Outline: (§3)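 GTM-3 cells plated on glass coverslips one day before use, exposed to compound or DMSO control for 3 h, fixed in 2% paraformaldehyde in PBS 10 min at rt, then indirect immunofluorescence with anti-vinculin mAb and Alexa-488 anti-mouse F(ab')2 secondary; vinculin staining density and intensity compared with DMSO-treated cells.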

GTM3 [13] = test: Change in cellular morphology of human GTM3 cells assessed as decrease in vinculin staining intensity by immunofluorescence relative to control; type: functional, cell-based; outline: as §3
[14] = target: T1, Rho-associated protein kinase 1; test: Inhibition of ROCK1 assessed as ATP cunsumption at 96 uM; outline: as §2
Target sequence in this assay (Q13464 2-1354 limits assumed): as the sequence (Q13464 2-1354 limits assumed) above

Cynomolgus monkey [15] = test: Reduction of intraocular pressure in laser-induced ocular hypertensive cynomolgus monkey at 250 ug/eye after 1 hr; type: functional, Macaca fascicularis; parameters: scale not given: the % may be the effect or the level left
Cynomolgus monkey [16] = test: Reduction of intraocular pressure in laser-induced ocular hypertensive cynomolgus monkey at 250 ug/eye after 3 hrs; type: functional, Macaca fascicularis; parameters: scale not given: the % may be the effect or the level left
Cynomolgus monkey [17] = test: Reduction of intraocular pressure in laser-induced ocular hypertensive cynomolgus monkey at 250 ug/eye after 6 hrs; type: functional, Macaca fascicularis; parameters: scale not given: the % may be the effect or the level left
Cynomolgus monkey [18] = test: Reduction of intraocular pressure in ocular hypertensive cynomolgus monkey at 250 ug/eye after 1 hr; type: functional, Macaca fascicularis; parameters: scale not given: the % may be the effect or the level left
Cynomolgus monkey [19] = test: Reduction of intraocular pressure in ocular hypertensive cynomolgus monkey at 250 ug/eye after 3 hrs; type: functional, Macaca fascicularis; parameters: scale not given: the % may be the effect or the level left
Cynomolgus monkey [20] = test: Reduction of intraocular pressure in ocular hypertensive cynomolgus monkey at 250 ug/eye after 6 hrs; type: functional, Macaca fascicularis; parameters: scale not given: the % may be the effect or the level left
[21] = target: T1, Rho-associated protein kinase 1; test: Inhibition of ROCK1 assessed as ATP cunsumption at 96 uM relative to control; outline: as §2
Target sequence in this assay (Q13464 2-1354 limits assumed): as the sequence (Q13464 2-1354 limits assumed) above

Sequence of Aurora kinase B (Homo sapiens) (Q96GD4 whole entry): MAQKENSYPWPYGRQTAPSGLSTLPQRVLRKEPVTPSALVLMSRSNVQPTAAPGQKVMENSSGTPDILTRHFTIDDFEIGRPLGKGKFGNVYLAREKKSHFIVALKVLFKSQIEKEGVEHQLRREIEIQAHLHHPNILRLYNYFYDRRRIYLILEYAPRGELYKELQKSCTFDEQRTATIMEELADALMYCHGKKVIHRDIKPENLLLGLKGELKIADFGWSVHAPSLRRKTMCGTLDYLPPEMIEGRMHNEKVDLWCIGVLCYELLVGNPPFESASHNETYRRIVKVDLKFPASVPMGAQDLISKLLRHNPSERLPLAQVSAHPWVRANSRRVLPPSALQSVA
Sequence of Ribosomal protein S6 kinase alpha-5 (Homo sapiens) (O75582 whole entry, looked up): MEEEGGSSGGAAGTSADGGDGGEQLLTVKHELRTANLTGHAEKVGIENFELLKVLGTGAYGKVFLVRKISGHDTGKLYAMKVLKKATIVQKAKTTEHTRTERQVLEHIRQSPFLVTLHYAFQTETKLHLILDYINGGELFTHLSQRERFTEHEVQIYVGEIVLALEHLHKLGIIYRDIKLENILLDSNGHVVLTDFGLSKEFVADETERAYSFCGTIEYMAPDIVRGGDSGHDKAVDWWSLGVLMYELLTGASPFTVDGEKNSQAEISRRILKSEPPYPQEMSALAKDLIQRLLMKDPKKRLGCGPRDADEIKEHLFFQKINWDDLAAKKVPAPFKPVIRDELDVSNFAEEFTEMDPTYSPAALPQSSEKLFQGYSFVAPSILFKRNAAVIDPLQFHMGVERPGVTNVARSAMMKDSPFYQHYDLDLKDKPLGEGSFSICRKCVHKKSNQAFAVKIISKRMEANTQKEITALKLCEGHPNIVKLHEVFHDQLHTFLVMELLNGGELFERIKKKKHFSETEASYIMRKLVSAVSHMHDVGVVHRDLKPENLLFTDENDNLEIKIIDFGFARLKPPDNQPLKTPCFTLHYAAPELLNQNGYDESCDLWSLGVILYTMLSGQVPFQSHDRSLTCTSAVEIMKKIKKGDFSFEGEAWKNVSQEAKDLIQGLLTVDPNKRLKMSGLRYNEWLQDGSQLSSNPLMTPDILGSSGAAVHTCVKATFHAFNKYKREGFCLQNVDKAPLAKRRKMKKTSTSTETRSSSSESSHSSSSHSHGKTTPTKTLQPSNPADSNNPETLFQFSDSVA
Sequence of Ribosomal protein S6 kinase beta-1 (Homo sapiens) (P23443 whole entry, looked up): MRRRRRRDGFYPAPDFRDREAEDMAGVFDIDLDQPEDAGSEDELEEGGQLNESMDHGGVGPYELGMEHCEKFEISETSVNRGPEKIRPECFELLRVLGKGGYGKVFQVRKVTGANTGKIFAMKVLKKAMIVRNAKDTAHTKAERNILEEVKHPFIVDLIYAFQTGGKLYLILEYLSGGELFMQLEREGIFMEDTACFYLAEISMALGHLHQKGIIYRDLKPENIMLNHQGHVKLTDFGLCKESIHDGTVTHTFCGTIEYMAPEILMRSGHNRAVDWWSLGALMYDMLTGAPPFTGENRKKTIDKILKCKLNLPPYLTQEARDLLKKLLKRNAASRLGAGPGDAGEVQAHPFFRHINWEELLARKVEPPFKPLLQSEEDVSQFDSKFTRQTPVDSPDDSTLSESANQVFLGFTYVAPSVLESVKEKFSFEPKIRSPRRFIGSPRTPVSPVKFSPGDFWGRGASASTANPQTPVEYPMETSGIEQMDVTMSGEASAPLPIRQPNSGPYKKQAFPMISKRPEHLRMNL

Compound: C[C@@H](N)c1ccc(C(=O)Nc2ccnc3[nH]ccc23)cc1 [Y-39983]
Activity [1]: Non-toxic

Compound: Cc1c(-c2ccnc(N)n2)sc2ccc(C(N)c3ccccc3)cc12 (racemic)
IC50 [2]: 0.02 µM

Compound: Cc1c(-c2ccnc3[nH]ccc23)sc2ccc(Cl)cc12
IC50 [2]: 7.1 µM
inhibition [3]: inactive

Compound: Cc1c(-c2ccnc(N)n2)sc2ccc(Cc3cccc(O)c3)cc12
IC50 [2]: 0.02 µM
inhibition [4]: 82%
inhibition [5]: 94%
inhibition [6]: 55%
inhibition [7]: 67%
inhibition [8]: 53%
inhibition [9]: 61%
solubility [10]: 10 µM (≈ 3.47 µg/mL)

Compound: Cc1c(-c2ccnc(N)c2)sc2ccc(Cl)cc12
IC50 [2]: 8.3 µM
Emax [11]: 44%
inhibition [3]: inactive

Compound: COc1ccccc1Cc1ccc2sc(-c3ccnc(N)n3)c(C)c2c1
IC50 [2]: 9.7 µM

Compound: Cc1cncc2cccc(S(=O)(=O)N3CCCNCC3C)c12 (stereo not drawn)
Activity (GTM3 [12]): Active
Activity (GTM3 [13]): Active

Compound: Cc1c(-c2ccnc(N)n2)sc2ccc(C(C)N)cc12 (racemic)
IC50 [2]: 0.4 µM

Compound: Cc1c(-c2ccncc2)sc2ccc(Cl)cc12
IC50 [2]: 28 µM
inhibition [3]: inactive

Compound: Cc1c(-c2ccnc(N)n2)sc2ccc(C(N)CC(C)C)cc12 (racemic)
IC50 [2]: 0.03 µM

Compound: Cc1cccc(C(N)c2ccc3sc(-c4ccnc(N)n4)c(C)c3c2)c1 (racemic)
IC50 [2]: 0.05 µM
Emax [11]: 67%

Compound: COC(=O)c1cccc(Cc2ccc3sc(-c4ccnc(N)n4)c(C)c3c2)c1
IC50 [2]: 10 µM

Compound: Cc1c(-c2ccnc(N(C)C)n2)sc2ccc(Cl)cc12
IC50 [2]: > 100 µM
Activity [14]: inactive
inhibition [3]: inactive

Compound: Cc1c(-c2ccnc(N)n2)sc2ccc(Cl)cc12
IC50 [2]: 1.5 µM
inhibition [3]: inactive

Compound: Cc1c(-c2ccnc(N)n2)sc2ccc(C(N)c3cccc(Cl)c3)cc12 (racemic)
IC50 [2]: 0.03 µM

Compound: CCCC(N)c1ccc2sc(-c3ccnc(N)n3)c(C)c2c1 (racemic)
IC50 [2]: 0.02 µM
Activity (Cynomolgus monkey [15]): -19.6%
Activity (Cynomolgus monkey [16]): -24.1%
Activity (Cynomolgus monkey [17]): -26%
Activity (Cynomolgus monkey [18]): -20%
Activity (Cynomolgus monkey [19]): -13.9%
Activity (Cynomolgus monkey [20]): -12%

Compound: CNc1nccc(-c2sc3ccc(Cl)cc3c2C)n1
IC50 [2]: 1.2 µM
Emax [11]: 17%
inhibition [3]: inactive

Compound: Cc1c(-c2ccnc(N)n2)sc2ccc(Cc3ccccc3)cc12
IC50 [2]: 0.58 µM

Further lines, results first:

IC50 [2]: 38 µM
Compound: O=S(=O)(c1cccc2c(I)cccc12)N1CCCNCC1

IC50 [2]: 13 µM
inhibition [3]: inactive
Compound: Cc1c(-c2cc(N)ncn2)sc2ccc(Cl)cc12

IC50 [2]: 7.2 µM
Compound: COc1ccc(Cc2ccc3sc(-c4ccnc(N)n4)c(C)c3c2)cc1

IC50 [2]: 0.06 µM
Compound: Cc1c(-c2ccnc(N)n2)sc2ccc(C(N)C(C)C)cc12 (racemic)

IC50 [2]: 2.9 µM
Compound: Cc1c(-c2ccnc(N)n2)sc2ccccc12

IC50 [2]: 0.06 µM
Compound: Cc1c(-c2ccnc(N)n2)sc2ccc(Cc3cccc(C(=O)O)c3)cc12

IC50 [2]: 0.14 µM
Compound: CCC(N)c1ccc2sc(-c3ccnc(N)n3)c(C)c2c1 (racemic)

IC50 [2]: 0.23 µM
solubility [10]: 40 µM (≈ 14.5 µg/mL)
Compound: COc1cccc(Cc2ccc3sc(-c4ccnc(N)n4)c(C)c3c2)c1

IC50 [2]: 8.6 µM
Compound: Cc1c(-c2ccnc(N)n2)sc2ccc(Cc3cccc(C(F)(F)F)c3)cc12

IC50 [2]: 0.02 µM
Emax [11]: 46%
Compound: COc1cccc(C(N)c2ccc3sc(-c4ccnc(N)n4)c(C)c3c2)c1 (racemic)

IC50 [2]: 0.09 µM
Emax [11]: 56%
Compound: COc1ccc(C(N)c2ccc3sc(-c4ccnc(N)n4)c(C)c3c2)cc1 (racemic)

IC50 [2]: > 10 µM
inhibition [3]: inactive
Compound: Cc1c(-c2c[nH]c3ncccc23)sc2ccc(Cl)cc12

IC50 [2]: 2.2 µM
Compound: Cc1c(-c2ccnc(N)n2)sc2ccc(CN)cc12

IC50 [2]: 4.2 µM
Emax [21]: 35%
Compound: Cc1c(-c2ccnc(N)n2)sc2ccc(-c3ccccc3)cc12

solubility [10]: 30 µM (≈ 10.5 µg/mL)
Compound: Cc1c(-c2ccnc(N)n2)sc2ccc(Nc3cccc(O)c3)cc12
